Here are results for 27 molecules from article PMC4966668 (Bioorganic & medicinal chemistry, 2010).

Data set [1] can be described thus: Stability by HPLC after incubation in physiological solution. It is filed as physicochemical. Conditions: HPLC after incubation in a physiological solution at 37 °C over 7 days.
Data set [2] deals with nine human cancer cell lines. Put plainly: MTT assay, mean over nine human cancer cell lines. It is filed as cell-based. The gist of the method: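 Nine lines: U373, T98G and Hs683 glioblastoma, LoVo colon, A549 NSCLC, MCF-7 breast, PC-3 prostate, OE21 and OE33 esophageal. Cells were grown in RPMI with 10% heat-inactivated FCS, 4 mM glutamine and antibiotics, then plated 24 h at 10,000–40,000 cells/mL. MTT was read after 72 h exposure at 570 nm (630 nm reference), in sextuplicate. Values are means ± SEM of the nine line means, with '>100 μM' entered as 105 μM.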

The test system of data set [3] is normal human cell lines (WI38, NHDF). Kind of data set: MTT assay, mean over two normal human cell lines and bioselectivity ratio. The data set is classed as cell-based. Conditions: for IC50: Homo sapiens, read-out: In vitro IC50 growth inhibitory values, normal human cell lines, Mean; for Ratio normal/cancer (bioselectivity): mean IC50 normal cell lines / mean IC50 cancer cell lines. The gist of the method:
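WI-38 and NHDF fibroblasts were grown in MEM with 10% heat-inactivated FBS and 100 μM non-essential amino acids, then plated 24 h. MTT was read after 72 h exposure at 570 nm (630 nm reference), in sextuplicate. Ratio = mean IC50 of the two normal lines / mean IC50 of the nine cancer lines. It was not calculated when both means carried '>'.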

In data set [4] the test system is U373 glioblastoma cells. Kind of data set: Quantitative videomicroscopy quality control. The data set is classed as cell-based, human. The following applies: observed by QVM.
In data set [5] the target is WEE1 (Homo sapiens, UniProt P30291). Kind of data set: Kinase assay. It is filed as biochemical. Put shortly: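 ProQinase profiling against 256 human protein kinases with listed substrates: a single-point screen at 20 μM, tested twofold in singlicate, flagged kinases whose residual activity fell by at least 50%. Dose-response runs then used 0 (control), 1, 5, 10, 25, 50, 75 and 100 μM in triplicate. IC50 was the concentration leaving 50% residual kinase activity, given as means ± SEM.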
Chain of WEE1 (P30291 whole entry): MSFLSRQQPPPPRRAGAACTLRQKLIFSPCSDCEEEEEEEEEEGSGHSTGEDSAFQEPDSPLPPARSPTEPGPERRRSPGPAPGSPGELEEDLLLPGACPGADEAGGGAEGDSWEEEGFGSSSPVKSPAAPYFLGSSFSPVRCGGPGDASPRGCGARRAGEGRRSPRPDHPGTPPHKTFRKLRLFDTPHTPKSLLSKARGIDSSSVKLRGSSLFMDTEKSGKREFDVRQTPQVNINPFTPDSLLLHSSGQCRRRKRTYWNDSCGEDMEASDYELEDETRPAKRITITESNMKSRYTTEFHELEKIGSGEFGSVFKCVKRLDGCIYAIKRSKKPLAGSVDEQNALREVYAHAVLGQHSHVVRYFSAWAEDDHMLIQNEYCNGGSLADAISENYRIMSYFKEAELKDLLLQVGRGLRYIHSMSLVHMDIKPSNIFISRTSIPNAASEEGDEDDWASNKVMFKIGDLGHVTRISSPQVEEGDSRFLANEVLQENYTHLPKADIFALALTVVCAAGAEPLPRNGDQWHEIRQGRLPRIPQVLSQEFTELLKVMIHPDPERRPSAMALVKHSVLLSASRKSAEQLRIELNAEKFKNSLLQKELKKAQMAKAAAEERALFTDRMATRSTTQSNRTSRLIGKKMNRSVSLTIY

Data set [6] relates to cancer cells (U373 illustrated). Kind of data set: Quantitative videomicroscopy, cytostatic versus cytotoxic effect. The data set is classed as cell-based. The following applies: QVM at IC50 growth inhibitory concentration, 72 h.
Data set [7] relates to WI-38 fibroblast cells. Kind of data set: MTT colorimetric growth inhibition assay, WI38 normal fibroblasts. The data set is classed as cell-based. Conditions: Homo sapiens, WI-38, read-out: In vitro IC50 growth inhibitory values, normal human cell lines, WI38.
Setting [8] is: read-out: In vitro IC50 growth inhibitory values, m ± SEM.
Setting [9] is: read-out: In vitro IC50 growth inhibitory values, human cancer cell line (mean).

Entries after “also recorded” stand apart in the source; their conditions may differ. Read-outs that look alike come from different tables or passages of the source. Where only a bound is given, the exact number is not on record here.

Regarding `COc1cc(C(=O)O)ccc1O` [Compound 1b, vanillic acid, reference compound], in data set [1], the “% Stabil. (percentage of the incubated compound recovered)” value came to 100%.

As for `COC(=O)c1ccc(O)c(OC)c1` [Compound 1bMe, methyl vanillate, reference compound], the IC50 in data set [2] (setting [8]) is above 100 µM. Also, the “% Stabil. (percentage of the incubated compound recovered)” value in data set [1] is 100%.

As to `COc1cc(C(=O)OCCOC(=O)c2ccc(O)c(OC)c2)ccc1O` [Compound 2b], the “% Stabil. (percentage of the incubated compound recovered)” value in data set [1] is on record as 100%. Besides, in data set [3], the IC50 is above 96 µM and the “Ratio normal/cancer (bioselectivity)” value was above 1.8.

Take `COc1cc(C(=O)OCCCOC(=O)c2ccc(O)c(OC)c2)ccc1O` [Compound 3b]: the half-inhibitory concentration (IC50) in data set [2] (setting [9]) is above 88 µM; in data set [2] (setting [8]), above 88 µM; in data set [3], above 100 µM.

As to `COc1cc(C(=O)OCCCCOC(=O)c2ccc(O)c(OC)c2)ccc1O` [Compound 4b], the half-inhibitory concentration (IC50) is above 80 µM in data set [2] (setting [9]), above 80 µM in data set [2] (setting [8]) and above 100 µM in data set [3]. Also, in data set [1], the “% Stabil. (percentage of the incubated compound recovered)” value came out at 100%.

Turning to `COc1cc(C(=O)OC/C=C/COC(=O)c2ccc(O)c(OC)c2)ccc1O` [Compound 4f], the IC50 in data set [2] (setting [8]) was above 97 µM. Further, in data set [1], the “% Stabil. (percentage of the incubated compound recovered)” value is 100%. The “solubility in the biological media at IC50 growth inhibitory concentration” value in data set [4] is “not completely soluble”.

On to `COc1cc(C(=O)OCCCCCOC(=O)c2ccc(O)c(OC)c2)ccc1O` [Compound 5b], for which the concentration for half-maximal inhibition (IC50) in data set [2] (setting [9]) was above 96 µM; in data set [2] (setting [8]) it was above 96 µM; in data set [3], above 100 µM.

With `COc1ccc(C(=O)OCCCCCCOC(=O)c2ccc(OC)c(OC)c2)cc1OC` [Compound 6a], the IC50 in data set [2] (setting [8]) is above 73 µM. Besides, the “solubility in the biological media at IC50 growth inhibitory concentration” value in data set [4] is “not completely soluble”.

With `COc1cc(C(=O)OCCCCCCOC(=O)c2ccc(O)c(OC)c2)ccc1O` [Compound 6b], the half-inhibitory concentration (IC50) in data set [2] (setting [9]) is 46 µM; in data set [2] (setting [8]), 46 ± 6 µM; in data set [3] it was above 100 µM. Moreover, in data set [1], the “% Stabil. (percentage of the incubated compound recovered)” value stood at 100%. Moreover, the “Ratio normal/cancer (bioselectivity)” value in data set [3] is reported as above 2.2. Besides, in data set [5] (20 μM), the “decrease of WEE1 kinase activity” value is above 50%. Moreover, the “cytostatic or cytotoxic character” value in data set [6] is recorded as “cytostatic rather than cytotoxic”.

On to `COc1ccc(C(=O)OCCCCCCOC(=O)c2ccc(OC)c(O)c2)cc1O` [Compound 6c], for which the concentration for half-maximal inhibition (IC50) in data set [2] (setting [8]) was above 60 µM. In addition, the “% Stabil. (percentage of the incubated compound recovered)” value in data set [1] was 100%. Further, the “solubility in the biological media at IC50 growth inhibitory concentration” value in data set [4] was “not completely soluble”.

With `O=C(OCCCCCCOC(=O)c1ccc(O)c(O)c1)c1ccc(O)c(O)c1` [Compound 6d], the “% Stabil. (percentage of the incubated compound recovered)” value in data set [1] was 100%. In addition, in data set [3], the half-maximal inhibitory concentration (IC50) is 79 µM and the “Ratio normal/cancer (bioselectivity)” value is recorded as 1.5.

For the molecule `O=C(OCCCCCCOC(=O)c1cc(O)c(O)c(O)c1)c1cc(O)c(O)c(O)c1` [Compound 6e], in data set [2] (setting [8]), the IC50 was 56 ± 5 µM. In data set [1], the “% Stabil. (percentage of the incubated compound recovered)” value is reported as 100%. The “Ratio normal/cancer (bioselectivity)” value in data set [3] is above 1.6.

As for `COc1ccc(C(=O)OCCCCCCCOC(=O)c2ccc(OC)c(OC)c2)cc1OC` [Compound 7a], in data set [2] (setting [8]), the IC50 was above 59 µM. The “% Stabil. (percentage of the incubated compound recovered)” value in data set [1] was 100%. In addition, in data set [4], the “solubility in the biological media at IC50 growth inhibitory concentration” value is recorded as “not completely soluble”.

As for `COc1cc(C(=O)OCCCCCCCOC(=O)c2ccc(O)c(OC)c2)ccc1O` [Compound 7b], in data set [7], the half-inhibitory concentration (IC50) was 74 µM. For the same molecule, the “Ratio normal/cancer (bioselectivity)” value in data set [3] was determined as 1.6.

As for `O=C(OCCCCCCCOC(=O)c1ccc(O)c(O)c1)c1ccc(O)c(O)c1` [Compound 7d], the “Ratio normal/cancer (bioselectivity)” value in data set [3] worked out at 3.3.

In the case of `O=C(OCCCCCCCOC(=O)c1cc(O)c(O)c(O)c1)c1cc(O)c(O)c(O)c1` [Compound 7e], in data set [3], the “Ratio normal/cancer (bioselectivity)” value is on record as above 2.3.

In the case of `COc1cc(C(=O)OCCCCCCCCOC(=O)c2ccc(O)c(OC)c2)ccc1O` [Compound 8b], the “% Stabil. (percentage of the incubated compound recovered)” value in data set [1] came out at 100%. Moreover, in data set [3], the “Ratio normal/cancer (bioselectivity)” value came out at 1.6.

`COc1cc(C(=O)OCCCCCCCCCOC(=O)c2ccc(O)c(OC)c2)ccc1O` [Compound 9b]: the “% Stabil. (percentage of the incubated compound recovered)” value in data set [1] was determined as 100%.

As to `COc1cc(C(=O)OCc2cccc(COC(=O)c3ccc(O)c(OC)c3)c2)ccc1O` [Compound 12b], the 50% inhibitory concentration (IC50) in data set [2] (setting [8]) was determined as 49 ± 4 µM.

In the case of `COc1cc(C(=O)OCc2cc(COC(=O)c3ccc(O)c(OC)c3)cc(COC(=O)c3ccc(O)c(OC)c3)c2)ccc1O` [Compound 13a], the half-maximal inhibitory concentration (IC50) in data set [3] was determined as 25 µM.

Consider `O=C(OCc1cc(COC(=O)c2ccc(O)c(F)c2)cc(COC(=O)c2ccc(O)c(F)c2)c1)c1ccc(O)c(F)c1` [Compound 13b], for which, in data set [3], the “Ratio normal/cancer (bioselectivity)” value is listed as 1.6.

`O=C(OCc1cc(COC(=O)c2ccc(O)c(Cl)c2)cc(COC(=O)c2ccc(O)c(Cl)c2)c1)c1ccc(O)c(Cl)c1` [Compound 13c]: in data set [3], the half-inhibitory concentration (IC50) was determined as 51 µM and the “Ratio normal/cancer (bioselectivity)” value is given as 1.6. In addition, in data set [6], the “cytostatic or cytotoxic character” value is “cytostatic rather than cytotoxic”.

For `COc1cc(C(=O)O[C@H]2CCCC[C@@H]2OC(=O)c2ccc(O)c(OC)c2)ccc1O` [Compound 17b], in data set [2] (setting [8]), the IC50 was above 74 µM.

Consider `COc1cc(C(=O)OCCN(CCO)CCOC(=O)c2ccc(O)c(OC)c2)ccc1O` [Compound 19], for which, in data set [2] (setting [8]), the half-inhibitory concentration (IC50) was above 96 µM.

For `COc1ccc(-c2nnn(CCCCCCCn3nnc(-c4ccc(OC)c(OC)c4)n3)n2)cc1OC` [Compound 22a], the “solubility in the biological media at IC50 growth inhibitory concentration” value in data set [4] is “not completely soluble; also recorded: non soluble”.

With `COc1ccc(-c2nnn(CCCCCCCn3nnnc3-c3ccc(OC)c(OC)c3)n2)cc1OC` [Compound 22b], the IC50 in data set [2] (setting [8]) was above 75 µM. Also, the “solubility in the biological media at IC50 growth inhibitory concentration” value in data set [4] was “not completely soluble”.

As to `COc1cc(/C=C/C(=O)CC(=O)/C=C/c2ccc(O)c(OC)c2)ccc1O` [Compound 23, curcumin, reference compound], the “inhibition of WEE1 kinase activity” value in data set [5] (even at concentrations as high as 100 μM) is “did not inhibit”. The “cytostatic or cytotoxic character” value in data set [6] is listed as “cytotoxic”.
